Assay outcomes (PubChem BioAssay)
An excerpt weighted towards active compounds, which were near 2.2% of everything screened.
M1 ag = human M1 muscarinic receptor agonists, primary screen, Fluo-8 calcium fluorescence, CHO-K1 cells, HTS. Muscarinic acetylcholine receptor M1 (Homo sapiens), P11229. CHO-K1 hM1, agonist mode; 0% DMSO, 100% acetylcholine EC100. activation, % at 3 µM. hit rate 0.33% among 360,000. AID 588814, 2011;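 active = activation above the run's mean compound activation plus 3 SD, cut at about 16% in these data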;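 also: peak over basal fluorescence ratio within a 140 s kinetic read after compound addition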
M5 PAM = human M5 muscarinic receptor positive allosteric modulators, primary screen, CHO-K1 cells, Fluo-8 calcium fluorescence. CHO-K1 hM5, ACh EC20 PAM; 0% = ACh EC20, 100% = ACh EC100. Muscarinic acetylcholine receptor M5 (Homo sapiens), P08912. activation, % at 3 µM. AID 624038, 2012. hit rate 0.3% among 360,000;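 active = activation above the run cutoff, the mean activation of all test compounds plus 3 SD, cut at about 18% in these data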
Target sequence (P08912 whole entry, looked up): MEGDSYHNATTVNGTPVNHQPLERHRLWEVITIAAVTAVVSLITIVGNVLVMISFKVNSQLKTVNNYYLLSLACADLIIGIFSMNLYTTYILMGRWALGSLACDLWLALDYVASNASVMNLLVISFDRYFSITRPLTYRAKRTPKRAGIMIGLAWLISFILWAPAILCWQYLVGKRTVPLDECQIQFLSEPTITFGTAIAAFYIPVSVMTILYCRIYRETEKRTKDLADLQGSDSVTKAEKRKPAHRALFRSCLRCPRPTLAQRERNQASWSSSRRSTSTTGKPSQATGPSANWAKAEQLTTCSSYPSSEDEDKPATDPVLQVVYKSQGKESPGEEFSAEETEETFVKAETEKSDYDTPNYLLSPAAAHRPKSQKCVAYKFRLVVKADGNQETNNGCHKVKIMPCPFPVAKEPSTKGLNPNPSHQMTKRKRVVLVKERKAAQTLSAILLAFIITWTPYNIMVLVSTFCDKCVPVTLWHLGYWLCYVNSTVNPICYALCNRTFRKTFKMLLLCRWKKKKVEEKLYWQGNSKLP
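Probe or stimulus: acetylcholine, EC20 level; Assay system: human M5 receptor in CHO-K1 cells; Schedule: compound preincubation 140 s before EC20 acetylcholine addition; Technique: intracellular calcium via Fluo-8 fluorescence; Dosing: single-point, 3 µM nominal; Read-out basis: percent activation from peak-over-basal fluorescence ratio, scaled EC20-to-EC100 acetylcholine; Repeats: one well per compound, no replicates.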
CHRM1 antagonist = human M1 muscarinic receptor antagonists, primary screen, CHO-K1 cells, Fluo-8 calcium fluorescence, 1536-well; CHO-K1 hM1, ACh EC80 antagonist; Muscarinic acetylcholine receptor M1 (Homo sapiens), P11229; hit rate 1.3% among 360,000; inhibition, % at 3 µM;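 active = percent inhibition above its own plate's cutoff, namely the mean of that plate's compound wells plus 3 SD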;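 also: peak over basal fluorescence ratio during 140 s after agonist addition; 0% = ACh EC80 plus DMSO and 100% = DMSO alone without agonist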
CHRM5 agonist = human M5 muscarinic receptor agonists, primary screen, CHO-K1 cells, Fluo-8 calcium fluorescence | CHO-K1 hM5 cells; 0% DMSO wells, 100% maximal acetylcholine response | activation, % at 3 µM | hit rate 0.19% among 360,000 | AID 624037, 2012;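 active = activation above the run's mean over test compounds plus 3 SD, cut at about 23% in these data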;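 also: signal is peak over basal fluorescence ratio across the kinetic read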
M1 PAM = human M1 muscarinic receptor positive allosteric modulators, primary screen, CHO-K1 cells, Fluo-8 calcium fluorescence, 1536-well. CHO-K1 hM1, ACh EC20; 0% = ACh EC20, 100% = maximal ACh. activation, % at 3 µM. hit rate 0.088% among 360,000. AID 588819, 2011; in the data active = activation above about 19%, passing the limit was not always enough
CHRM5 antagonist = human M5 muscarinic receptor antagonists, primary screen, CHO cells, Fluo-8 calcium fluorescence | Muscarinic acetylcholine receptor M5 (Homo sapiens), P08912 | CHO-hM5 cells, ACh EC80 | inhibition, % at 3 µM | hit rate 0.59% among 360,000;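 active = inhibition above a per-plate cutoff, the mean of that plate's test compounds plus 3 SD, cut at about 27% in these data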;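 also: 0% = acetylcholine EC80 with DMSO and 100% = DMSO without agonist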
* hit, by the source's call.

SMILES	M1 ag	M5 PAM	CHRM1 antagonist	CHRM5 agonist	M1 PAM	CHRM5 antagonist
O=C(COC(=O)c1ncc(Cl)c(Cl)c1Cl)Nc1cccnc1Cl	3	-5	-1	1	8	13
Cc1nnc(N2CCC(C(=O)N3CCCCC3)CC2)c2nn(-c3ccc(Cl)cc3)c(C)c12	-6	2	3	-9	-12	-15
CCN(CC)CCNC(=O)c1ccc(NC(=O)c2ccc(COc3ccccc3)cc2)cc1	-6	-14	53*	-7	-24	15
CC(C)C(=O)Nc1cccc(C(=O)N2CCCCC2C)c1 (configuration not stated)	-2	21*	-9	1	-1	-15
CC(C)c1ccc(-n2c(-c3ccccc3)c[n+]3c2CCc2ccccc2-3)cc1	-13	-14	26	-8	-21	29*
COc1ccc(-c2csc(N(CCCN(C)C)C(=O)c3ccccc3Cl)n2)cc1	-9	2	53*	4	-28	-2
CN(C)/C=C(\C#N)C(=O)N/N=C/c1ccc(Cl)cc1	-3	2	3	3	-6	-11
CC(C)c1nnc(SCC(=O)N2CCc3ccccc32)n1N	-5	-3	-1	-4	1	5
O=C(O)CC1(CC(=O)N2CCC(C(=O)O)CC2)CCCC1	-1	-3	4	-1	8	7
Oc1cccc(-c2nc3c4c(ncn3n2)-c2ccccc2CC42CCCC2)c1	-3	-12	17	11	-4	6
C/C(=N\Nc1cc(C)nc(NCc2ccccc2)n1)c1ccc([N+](=O)[O-])cc1	-7	-10	38*	-11	-15	23
COc1cccc(OC)c1C(=O)Nc1cccc(S(=O)(=O)Nc2ccccc2Cl)c1	0	6	-18	0	5	2
COc1ccc(C(=O)/C=C/c2ccc3c(c2)OCCO3)cc1	-2	-3	1	-5	-2	2
CN(C)S(=O)(=O)c1ccc(N2CCCC2)c(C(=O)N2CCN(S(=O)(=O)c3ccccc3F)CC2)c1	-5	6	-10	1	9	-6
COCCNC(=O)c1cc2c(=O)[nH]c3ccccc3c2s1	-1	-4	5	2	5	6
O=C(c1cccc(Cl)c1)C1CCCN(C(=O)c2ccoc2)C1 (configuration not stated)	-8	-18	8	-4	-10	39*
Cc1cccc(NC(=O)c2sc3nc(-c4ccc(F)cc4)cn3c2C)n1	-4	-18	9	-7	0	32*
COc1ccc(S(=O)(=O)CCC(=O)N2CCN(c3ccc([N+](=O)[O-])cc3)CC2)cc1	0	4	48*	4	-19	-8
Cc1c(C)n(Cc2ccccc2)c2ncnc(Cl)c12	-1	-12	35*	2	-19	15
Cc1ccc(C)c(CSc2ccc3nnc(-c4ccccn4)n3n2)c1	5	-8	17	8	-4	9
COc1ccc(S(=O)(=O)N(CC(=O)N2CCN(C)CC2)C2CCCCC2)cc1OC	-4	7	-9	-4	9	-4
O=C1C(Cl)=C(Nc2ccc(O)cc2)C(=O)c2ccccc21	-8	-26	16	-19	-6	41*
CC(C)Cc1nn2c(N)c(/C=C3\C=Nc4ccccc43)c(=O)nc2s1	-2	-19	13	3	-11	32*
CN1C[C@@H]2C(c3ccccc3)C3(c4ccccc4)CC2(C3)[C@H]1c1ccccc1 (some centres not stated)	-14	-41	78*	-8	-36	16
O=C(COc1ccccc1)NCC(=O)N/N=C/c1ccc(O)cc1O	-2	0	-14	-2	7	9
SMILES	M1 ag	M5 PAM	CHRM1 antagonist	CHRM5 agonist	M1 PAM	CHRM5 antagonist
Cc1ccc(-c2cc(C(=O)N(C)CC(=O)Nc3ccccc3Br)c3ccccc3n2)o1	-1	-13	23	-1	-8	10
O=[N+]([O-])c1cnn(-c2nc(-c3cccs3)cc(C(F)(F)F)n2)c1	-3	2	-4	-4	4	8
Cc1ccc(NC(=O)c2cnccn2)cc1S(=O)(=O)N1CCCCCC1	-2	-4	2	-2	1	28*
CN1CCN2c3ccccc3CC(C#N)(C#N)C2C1 (configuration not stated)	-2	-5	-6	1	-1	4
CCOC(=O)C1CN(S(=O)(=O)c2ccc(C)cc2)C1	-3	20*	-11	-7	8	-4
O=C(CCC(=O)N1CCN(Cc2ccc(F)cc2)CC1)Nc1nnc(C2CCCCC2)s1	0	-11	17	-4	-6	18
Cc1ccc(-n2ccn(CC(=O)NCCc3ccccc3)c(=O)c2=O)cc1C	-2	2	-5	-2	3	3
Cc1cccc(C)c1C(=NCCCN(C)C)c1ccccc1	-8	-18	79*	-9	-27	80*
CCc1nnc(NC(=O)CS(=O)(=O)Cc2ccccc2)s1	-10	5	-1	-1	2	-10
CCSc1nnc(SCC(=O)c2c(N)n(C)c(=O)n(C)c2=O)s1	2	-2	5	4	5	3
COc1ccc(CCC(C)N2CCC(Oc3ccc(C(=O)N4CCCC4)cc3)CC2)cc1 (configuration not stated)	-6	-34	67*	-5	-21	2
Cc1cc(NC(=O)CS(=O)(=O)c2cn(Cc3ccc(F)cc3)c3ccccc23)no1	32*	-18	17	2	11	17
COc1ccc(CN(C)C(=O)c2cc(-c3ccc(OC)c(OC)c3)nc3ccccc23)c(OC)c1	-2	-8	29*	-5	-8	20
CN1CCN(C2=Nc3ccccc3Oc3ccc(Cl)cc32)CC1	-8	-19	62	-1	-25	72*
CCCNC(=O)Cn1c(=O)/c(=C\c2ccc(-c3ccc([N+](=O)[O-])cc3)o2)s/c1=C\C(=O)C(C)(C)C	22*	-7	37*	25*	-9	27
Cc1ccnc(NC(=O)CN2C(=O)NC(C)(c3ccc4ccccc4c3)C2=O)c1 (configuration not stated)	0	2	-2	5	6	0
Cc1ccc(-n2c(SCC(=O)Nc3ccc(Cl)cc3)nc(O)cc2=O)cc1	0	-6	-5	-9	9	32*
